Results on 8 molecules are retold here after ChEMBL document CHEMBL1122838, “GABA agonists. Resolution, absolute stereochemistry, and enantioselectivity of (S)-(+)- and (R)-(-)-dihydromuscimol” (J Med Chem, 1985).

The target in assay [1] is GABA-A receptor; anion channel. Kind of assay: In vitro inhibition of [3H]THIP binding to Gamma-aminobutyric acid receptor in rat brain synaptic membranes. In kind it is cell membranes, Membrane. Summed up:
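Radioligand 0.005 μM [3H]THIP; rat cortical synaptic membranes (0.8–1.2 mg protein) in 0.05 M Tris-citrate pH 7.1, triplicate, 15 min at 4 °C, analogue up to 100 μM. IC50 derived from displacement; three experiments averaged per concentration.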

The target in assay [2] is T1, GABA transporter (Rattus norvegicus, UniProt P31647+P23978+P31646+P48056). In kind it is functional, cell membranes, Brain, Membrane.
The target in assay [3] is GABA-A receptor; anion channel. Kind of assay: In vitro inhibition of [3H]P4S binding to Gamma-aminobutyric acid receptor of rat brain synaptic membranes. It is filed as cell membranes, Membrane.
The target in assay [4] is Gamma-aminobutyric acid receptor subunit gamma-1 (Rattus norvegicus, UniProt P23574). Kind of assay: In vitro inhibition of [3H]GABA binding to Gamma-aminobutyric acid receptor of rat brain synaptic membranes. In kind it is cell membranes, Membrane.
Chain of Gamma-aminobutyric acid receptor subunit gamma-1 (P23574 whole entry): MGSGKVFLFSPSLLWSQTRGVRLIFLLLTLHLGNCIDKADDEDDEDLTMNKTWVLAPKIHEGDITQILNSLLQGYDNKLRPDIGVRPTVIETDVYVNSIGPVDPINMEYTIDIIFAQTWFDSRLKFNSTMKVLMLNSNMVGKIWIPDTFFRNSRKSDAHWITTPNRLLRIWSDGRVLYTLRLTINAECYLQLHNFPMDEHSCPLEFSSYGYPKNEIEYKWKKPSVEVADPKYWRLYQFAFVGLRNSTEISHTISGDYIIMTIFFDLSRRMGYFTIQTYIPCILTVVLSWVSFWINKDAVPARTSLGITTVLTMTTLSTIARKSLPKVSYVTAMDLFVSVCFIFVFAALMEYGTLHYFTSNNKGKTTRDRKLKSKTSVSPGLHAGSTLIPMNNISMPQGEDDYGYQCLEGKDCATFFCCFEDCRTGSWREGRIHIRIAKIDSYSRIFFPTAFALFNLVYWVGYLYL
In assay [5] the test system is Felis catus. Kind of assay: BMC-sensitive inhibitory effect on cat spinal neurons relative to that of GABA was expressed in vivo as relative potency; Greater activity. In kind it is functional, organism-based.
Assay [6] concerns Felis catus. Kind of assay: BMC-sensitive inhibitory effect on cat spinal neurons relative to that of GABA was expressed in vivo as relative potency; Less activity. It is filed as functional, organism-based.
Assay [7] addresses GABA-A receptor; anion channel. Kind of assay: In vitro inhibition of [3H]GABA binding to rat brain synaptic membranes. In kind it is cell membranes, Membrane. Summed up: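 Rat cerebral cortex synaptic membranes (0.8–1.2 mg protein) incubated in triplicate 15 min at 4 °C in 0.05 M Tris-citrate pH 7.1 with 0.005 μM [3H]GABA and analogue (up to 100 μM). Displacement used to derive IC50; each concentration mean of three experiments.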

In assay [8] the target is T1, GABA transporter. Kind of assay: In vitro inhibition of GABA uptake in rat brain synaptosomes.
The subject of assay [9] is Felis catus. Kind of assay: In vivo BMC-sensitive inhibitory effect on cat spinal neurons relative to that of GABA; Equal activity. It is filed as functional, organism-based.

Usually pIC50 stands for the IC50 on a negative log10 scale, so that one unit is a factor of ten. Usually IC50 stands for the concentration that inhibits the measured activity by half. Read a high IC50 as lower potency.

The structures appear in SMILES notation. pIC50: −log10 of the molar value. Activity calls are given as the source filed them. The calls are words filed in the database; no cut-off is given here. Bounds are passed on as bounds.

Regarding `NC[C@@H]1CC(=O)NO1`, the figures for the pIC50 in [1], in assay [3] and in assay [4] were 8.52, 8.10 and 8.40, respectively. Also, the IC50 on GABA transporter [2] is more than 500000 nM. Moreover, in the assay with Felis catus [5], the Relative potency entry is “Active”.
Take `NCc1cc(O)no1` [MUSCIMOL]: on GABA transporter [2], the IC50 is 320000 nM. Further, the Relative potency result in the assay with Felis catus [5] is “Active”.
`NC[C@H](O)CC(=O)O`: the Relative potency entry in the assay on Felis catus [6] is “Partially active”. Also, the figures for the pIC50 in [1], in [3] and in assay [7] were 6.52, 5.72 and 6.00, respectively. The IC50 against GABA transporter [8] was 67000 nM.
On to `NCc1cc(=O)[nH]o1` [MUSCIMOL], for which the pIC50 is 8.30 in [1], 8.22 in [3] and 8.22 in assay [4].
For the molecule `NCC1CC(=O)NO1` (racemic), the pIC50 is 8.30 in assay [1], 7.74 in assay [3] and 8.10 in [7]. Also, the IC50 against GABA transporter [2] came out at 130000 nM. In addition, the Relative potency entry in the assay on Felis catus [5] was “Active”.
In the case of `NC[C@H]1CC(=O)NO1`, the Relative potency entry in the assay on Felis catus [9] is “Active”. The molecule also registered an IC50 on GABA transporter [8] of 70000 nM.
As to `NC[C@@H](O)CC(=O)O`, in the assay on Felis catus [6], the Relative potency entry is “Partially active”. Further, the pIC50 in assay [1] was 6.70; in assay [3], 6.05; in [4] it was 6.40. This molecule also gave an IC50 on GABA transporter [2] of 29000 nM.
As for `NC[C@H]1CC(O)=NO1`, the pIC50 in [1] was 6.85; in assay [3], 6.27; in assay [4], 6.60.
